Active and inactive are the calls of the source. The calls are words filed in the database; no cut-off is given here.
How the values were obtained:
J82 [1] = test: Cell cycle arrest in cisplatin resistant human J82 cells assessed as accumulation at G1 phase incubated for 24 hrs by propidium iodide staining based flow cytometry (reference value: 78.1%); assay type: functional
A2780cisR [2] = test: Cell cycle arrest in human A2780cisR cells assessed as accumulation at G1 phase incubated for 24 hrs by propidium iodide staining based flow cytometry (reference value: 68.7%); assay type: functional
A2780 [3] = test: Cell cycle arrest in human A2780 cells assessed as accumulation at G1 phase incubated for 24 hrs by propidium iodide staining based flow cytometry (reference value: 61.8%); assay type: functional
J82 [4] = test: Cell cycle arrest in human J82 cells assessed as accumulation at G1 phase incubated for 24 hrs by propidium iodide staining based flow cytometry (reference value: 69.6%); assay type: functional
J82 [5] = test: Induction of apoptosis in human J82 cells assessed as depolarization of mitochondrial membrane potential at 20 uM incubated for 2 hrs by hoechst 33342 staining based fluorescence microscopy; assay type: functional, cell-based
Outline: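 J82 cells treated 2 h with PXA, then labelled 20 min with TMRE plus Hoechst 33342. ΔΨm read by high-content fluorescence imaging. Untreated medium and 20 µM CCCP served as controls.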

J82 [6] = test: Induction of apoptosis in cisplatin resistant human J82 cells assessed as depolarization of mitochondrial membrane potential at 20 uM incubated for 2 hrs by hoechst 33342 staining based fluorescence microscopy; assay type: functional, cell-based
Outline: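 J82CisR cells exposed 2 h, then labelled with TMRE and Hoechst 33342 for 20 min. TMRE signal imaged on a high-content fluorescence imaging platform. Untreated medium control and 20 µM CCCP positive control.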

A2780 [7] = test: Induction of apoptosis in human A2780 cells assessed as decrease in mitochondrial membrane potential at 20 uM incubated for 24 hrs by TMRE staining based flow cytometry; assay type: functional, cell-based
Outline: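 Cells seeded overnight; medium switched to FBS-free just before treatment to avoid TMRE ester cleavage. Exposure 1 h, 2 h or 24 h, then TMRE staining for 20 min. Cells trypsinized, centrifuged at 4 °C and read by flow cytometry. Medium as negative control, 20 µM CCCP as positive control. […]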

A2780cisR [8] = test: Induction of apoptosis in human A2780cisR cells assessed as decrease in mitochondrial membrane potential at 20 uM incubated for 24 hrs by TMRE staining based flow cytometry; assay type: functional, cell-based
Outline: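 Cells seeded overnight; complete medium swapped for FBS-free medium just before treatment to avoid TMRE ester cleavage. Exposure to PXA for 1 h, 2 h or 24 h. TMRE staining 20 min, cells collected by trypsinisation, ΔΨm read by flow cytometry. Medium served as negative control, 20 µM CCCP as positive control. Mean ± SEM reported.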

Compound | Activity (J82 [1]) | Activity (A2780cisR [2]) | Activity (A2780 [3]) | Activity (J82 [4]) | Activity (J82 [5]) | Activity (J82 [6]) | Activity (A2780 [7]) | Activity (A2780cisR [8])
CC(=O)O[C@H]1C(=O)[C@@]2(C)[C@H]([C@H](OC(=O)c3ccccc3)[C@]3(O)C[C@H](OC(=O)[C@H](O)[C@@H](NC(=O)c4ccccc4)c4ccccc4)C(C)=C1C3(C)C)[C@]1(OC(C)=O)CO[C@@H]1C[C@@H]2O [PACLITAXEL] | 29.1% | 21.3% | 22.6% | 35.1% |  |  |  | 
N#CC(C#N)=NNc1cccc(Cl)c1 |  |  |  |  | Active | Active | Active | Active
